Columns and labels:
Format in all cases: functional
HT-29 [1] = experiment: Cytotoxicity against human HT-29 cells assessed as cell growth at 10 uM after 48 hrs by sulforhodamine B assay relative to control; details: HT-29, 48 h, read-out: Activity
In short: (§1)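 Compounds went through the NCI 60 cell-line screen, whose current protocol tests first at a single dose.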

SN12C [2] = experiment: Cytotoxicity against human SN12C cells assessed as cell growth at 10 uM after 48 hrs by sulforhodamine B assay relative to control; details: read-out: Activity; in short: as §1
RXF 393 = experiment: Cytotoxicity against human RXF393 cells assessed as cell growth at 10 uM after 48 hrs by sulforhodamine B assay relative to control; details: RXF 393, 48 h, read-out: Activity; in short: as §1
MDA-MB-231 [3] = experiment: Cytotoxicity against human MDA-MB-231/ATCC cells assessed as cell growth at 10 uM after 48 hrs by sulforhodamine B assay relative to control; details: MDA-MB-231, 48 h, read-out: Activity; in short: as §1
SNB-19 = experiment: Growth inhibition of human SNB19 cells after 48 hrs by sulforhodamine B assay; details: SNB-19, 48 h
HT-29 [4] = experiment: Growth inhibition of human HT-29 cells after 48 hrs by sulforhodamine B assay; details: HT-29, 48 h
Malme-3M = experiment: Growth inhibition of human MALME-3M cells after 48 hrs by sulforhodamine B assay
MDA-MB-435 = experiment: Growth inhibition of human MDA-MB-435 cells after 48 hrs by sulforhodamine B assay; details: MDA-MB-435, 48 h
UACC-257 = experiment: Growth inhibition of human UACC257 cells after 48 hrs by sulforhodamine B assay; details: UACC-257, 48 h
A498 = experiment: Growth inhibition of human A498 cells after 48 hrs by sulforhodamine B assay; details: A498, 48 h
HOP-92 = experiment: Growth inhibition of human HOP92 cells after 48 hrs by sulforhodamine B assay; details: HOP-92, 48 h
MDA-MB-468 = experiment: Growth inhibition of human MDA-MB-468 cells after 48 hrs by sulforhodamine B assay; details: MDA-MB-468, 48 h
SR = experiment: Growth inhibition of human SR cells after 48 hrs by sulforhodamine B assay
LOX IMVI = experiment: Growth inhibition of human LOXIMVI cells after 48 hrs by sulforhodamine B assay
UACC-62 = experiment: Growth inhibition of human UACC62 cells after 48 hrs by sulforhodamine B assay; details: UACC-62, 48 h
SN12C [5] = experiment: Growth inhibition of human SN12C cells after 48 hrs by sulforhodamine B assay
IGROV-1 = experiment: Growth inhibition of human IGROV1 cells after 48 hrs by sulforhodamine B assay; details: IGROV-1, 48 h
DU-145 = experiment: Growth inhibition of human DU145 cells after 48 hrs by sulforhodamine B assay; details: DU-145, 48 h
OVCAR-8 = experiment: Growth inhibition of human OVCAR8 cells after 48 hrs by sulforhodamine B assay; details: OVCAR-8, 48 h
SK-MEL-5 = experiment: Growth inhibition of human SK-MEL-5 cells after 48 hrs by sulforhodamine B assay; details: SK-MEL-5, 48 h
MDA-MB-231 [6] = experiment: Growth inhibition of human MDA-MB-231/ATCC cells after 48 hrs by sulforhodamine B assay; details: MDA-MB-231, 48 h
OVCAR-4 = experiment: Growth inhibition of human OVCAR4 cells after 48 hrs by sulforhodamine B assay; details: OVCAR-4, 48 h
786-0 = experiment: Growth inhibition of human 786-0 cells after 48 hrs by sulforhodamine B assay; details: 786-0, 48 h
SK-MEL-2 = experiment: Growth inhibition of human SK-MEL-2 cells after 48 hrs by sulforhodamine B assay; details: SK-MEL-2, 48 h
NCI/ADR-RES = experiment: Growth inhibition of human NCI/ADR-RES cells after 48 hrs by sulforhodamine B assay
MOLT-4 = experiment: Growth inhibition of human MOLT4 cells after 48 hrs by sulforhodamine B assay; details: MOLT-4, 48 h
OVCAR-3 = experiment: Growth inhibition of human OVCAR3 cells after 48 hrs by sulforhodamine B assay; details: OVCAR-3, 48 h
M14 = experiment: Growth inhibition of human M14 cells after 48 hrs by sulforhodamine B assay; details: M14, 48 h
SF-539 = experiment: Growth inhibition of human SF539 cells after 48 hrs by sulforhodamine B assay; details: SF-539, 48 h
MCF7 = experiment: Growth inhibition of human MCF7 cells after 48 hrs by sulforhodamine B assay; details: MCF7, 48 h
CAKI-1 = experiment: Growth inhibition of human Caki1 cells after 48 hrs by sulforhodamine B assay; details: CAKI-1, 48 h
TK-10 = experiment: Growth inhibition of human TK10 cells after 48 hrs by sulforhodamine B assay; details: TK-10, 48 h
[7] = read-out: pLC50 (the source's name) (converted)

Q: With COCc1cc(/C=C/c2cc(O)c(C/C=C(\C)CCC=C(C)C)c(OC)c2)cc2c1O[C@]1(C)CC[C@@H](O)C(C)(C)[C@H]1C2 as the molecule, how does the growth at 10 µM (HT-29 [1]) read?
A: 47.9%

Q: What about the growth at 10 µM (SN12C [2]) of the same molecule?
A: 96.2%

Q: And the growth at 10 µM (RXF 393)?
A: 88%

Q: What about the growth at 10 µM (MDA-MB-231 [3]) of the same molecule?
A: 81.3%

Q: Which growth at 10 µM (HT-29 [1]) does the source give for COc1cc(/C=C/c2cc(Br)c3c(c2)C[C@@H]2C(C)(C)[C@H](O)CC[C@@]2(C)O3)cc(O)c1C/C=C(\C)CCC=C(C)C here?
A: 74.5%

Q: What about the growth at 10 µM (SN12C [2]) of the same molecule?
A: 101%

Q: What about the growth at 10 µM (RXF 393) of the same molecule?
A: 80.7%

Q: And the growth at 10 µM (MDA-MB-231 [3])?
A: 96.6%

Q: Which results are given for COc1cc(/C=C/c2cc(O)c3c(c2)C[C@@H]2C(C)(C)[C@H](O)CC[C@@]2(C)O3)cc(O)c1C/C=C(\C)CCC=C(C)C?
A: GI50 (SNB-19): 2.88 µM; LC50 (SNB-19): 42.7 µM; TGI (SNB-19; read-out: pTGI (converted)): 17.8 µM; GI50 (HT-29 [4]): 1.23 µM; LC50 (concentration killing 50% of cells) (HT-29 [4]): 27.5 µM; TGI (HT-29 [4]; read-out: pTGI (converted)): 4.9 µM; GI50 (Malme-3M): 1.95 µM; LC50 (Malme-3M): 30.9 µM; TGI (Malme-3M; read-out: pTGI (converted)): 5.13 µM; GI50 (MDA-MB-435): 0.794 µM; LC50 (MDA-MB-435): 34.7 µM; TGI (MDA-MB-435; read-out: pTGI (converted)): 5.01 µM; GI50 (UACC-257): 7.59 µM; LC50 (UACC-257): 61.7 µM; TGI (UACC-257; read-out: pTGI (converted)): 23.4 µM; GI50 (A498): 0.117 µM; LC50 (A498): 12 µM; TGI (A498; read-out: pTGI (converted)): 2.45 µM; GI50 (HOP-92): 2.29 µM; LC50 (HOP-92): 50.1 µM; TGI (HOP-92; read-out: pTGI (converted)): 6.61 µM; GI50 (MDA-MB-468): 1.1 µM; LC50 (MDA-MB-468): 9.12 µM; TGI (MDA-MB-468; read-out: pTGI (converted)): 3.16 µM; GI50 (SR): 0.288 µM; LC50 (SR): 100 µM; TGI (SR; read-out: pTGI (converted)): 4.07 µM; GI50 (LOX IMVI): 0.525 µM; LC50 (LOX IMVI): 4.68 µM; TGI (LOX IMVI; read-out: pTGI (converted)): 1.91 µM; GI50 (UACC-62): 0.204 µM; LC50 (50% lethal concentration) (UACC-62): 7.41 µM; TGI (UACC-62; read-out: pTGI (converted)): 0.794 µM; GI50 (SN12C [5]): 1.51 µM; LC50 (SN12C [5]): 8.51 µM; TGI (SN12C [5]; read-out: pTGI (converted)): 3.63 µM; GI50 (IGROV-1): 2.09 µM; LC50 (IGROV-1): 40.7 µM; TGI (IGROV-1; read-out: pTGI (converted)): 11 µM; GI50 (DU-145): 2 µM; LC50 (DU-145): 77.6 µM; TGI (DU-145; read-out: pTGI (converted)): 11.7 µM; GI50 (OVCAR-8): 2.82 µM; LC50 (OVCAR-8): 51.3 µM; TGI (OVCAR-8; read-out: pTGI (converted)): 12.6 µM; GI50 (SK-MEL-5): 0.955 µM; LC50 (SK-MEL-5): 5.37 µM; TGI (SK-MEL-5; read-out: pTGI (converted)): 2.29 µM; GI50 (MDA-MB-231 [6]): 1.2 µM; CC50 (MDA-MB-231 [6]; [7]): 8.13 µM; TGI (MDA-MB-231 [6]; read-out: pTGI (converted)): 2.88 µM; GI50 (OVCAR-4): 2.63 µM; LC50 (OVCAR-4): 63.1 µM; TGI (OVCAR-4; read-out: pTGI (converted)): 19.1 µM; GI50 (786-0): 0.0339 µM; CC50 (786-0; [7]): 15.5 µM; TGI (786-0; read-out: pTGI (converted)): 1.45 µM; GI50 (SK-MEL-2): 6.92 µM; LC50 (SK-MEL-2): 56.2 µM; TGI (SK-MEL-2; read-out: pTGI (converted)): 22.4 µM; GI50 (NCI/ADR-RES): 2.57 µM; LC50 (NCI/ADR-RES): 58.9 µM; TGI (NCI/ADR-RES; read-out: pTGI (converted)): 10.2 µM; GI50 (MOLT-4): 0.0339 µM; LC50 (MOLT-4): 100 µM; TGI (MOLT-4; read-out: pTGI (converted)): 0.245 µM; GI50 (OVCAR-3): 1.45 µM; LC50 (OVCAR-3): 15.5 µM; TGI (OVCAR-3; read-out: pTGI (converted)): 4.07 µM; GI50 (M14): 1.1 µM; LC50 (M14): 18.6 µM; TGI (M14; read-out: pTGI (converted)): 3.47 µM; GI50 (SF-539): 0.0525 µM; LC50 (SF-539): 6.92 µM; TGI (SF-539; read-out: pTGI (converted)): 1.66 µM; GI50 (MCF7): 0.309 µM; LC50 (MCF7): 29.5 µM; TGI (MCF7; read-out: pTGI (converted)): 3.47 µM; GI50 (CAKI-1): 1.7 µM; LC50 (CAKI-1): 38.9 µM; TGI (CAKI-1; read-out: pTGI (converted)): 6.76 µM; GI50 (TK-10): 2.19 µM; LC50 (TK-10): 41.7 µM; TGI (TK-10; read-out: pTGI (converted)): 8.91 µM

— ChEMBL document CHEMBL1926642, “Relevance of the C-5 position to schweinfurthin induced cytotoxicity” (2011)
